pIC50: −log10 of the molar value. Active and inactive are the calls of the source. The rule behind the calls is not given here.
Columns and labels:
SK-BR-3 [1] = test: Induction of apoptosis in human SKBR3 cells assessed as PARP cleavage by Western blotting analysis; format: functional, cell-based
Method in brief: (§1)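 SKBr3 cells at 60–70% confluence treated with compound or DMSO for the indicated times. Lysed in 50 mM Tris pH 7.4, 150 mM NaCl, 1% NP-40. 10–50 μg protein (BCA) resolved by SDS–PAGE and immunoblotted for HER2, Raf-1, or the PARP p85 fragment, with β-actin as loading control.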

[2] = Growth inhibition of human SKBR3 cells after 72 hrs by Alamar Blue assay; format: functional, cell-based; conditions: SK-BR-3, 72 h
Method in brief: (§2)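 Cells plated 8000/well (SKBr3, adherent) or 20000/well (Kasumi-1, suspension) and left 24 h at 37 °C. Compound added in triplicate for 72 h. Alamar Blue (50 μM) added; fluorescence (ex 530/em 580 nm) read 6 h later.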

Kasumi 1 = test: Growth inhibition of human Kasumi-1 cells expressing p-gp/MDR1 after 72 hrs by Alamar Blue assay; format: functional, cell-based; conditions: Kasumi 1, 72 h; method in brief: as §2
[3] = molecular target: Heat shock protein HSP 90-beta (Homo sapiens, UniProt P08238); test: Displacement of GM-cy3B from Hsp90 in human SKBR3 cells after 24 hrs by fluorescence polarization assay; design: species or system SK-BR-3
Method in brief: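 Final 6 nM GM-cy3B with 3 μg SKBr3 lysate protein; compound in triplicate; geldanamycin as positive control. Shaken 24 h at 4 °C, mP read. Concentration displacing 50% of bound tracer obtained by curve fitting.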

[4] = Inhibition of Hsp70 in human SKBR3 cells assessed as HER2 protein degradation by Western blotting analysis; format: cell-based; conditions: SK-BR-3; method in brief: as §1
MOLM-13 = test: Induction of apoptosis in human MOLM13 assessed as caspase 3/7 activation using Z-DEVD-R110 as substrate pretreated for 16 hrs followed by substrate addition by fluorescence-based assay; format: functional, cell-based
Method in brief: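 MOLM-13 cells (30000/well, RPMI) rested up to 24 h at 37 °C, 5% CO2. Treated 16 h with compound or DMSO, in triplicate. Then buffer added containing 10 mM HEPES pH 7.5, 2 mM EDTA, 0.1% CHAPS and 25 μM Z-DEVD-R110. Fluorescence read once stable; % increase in apoptotic cells calculated versus control.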

[5] = Inhibition of Hsp70 in human SKBR3 cells assessed as RAF1 protein degradation by Western blotting analysis; format: cell-based; conditions: SK-BR-3; method in brief: as §1
[6] = Inhibition of His-tagged Escherichia coli DNAK assessed as inhibition of DNAJ complex formation
SK-BR-3 [7] = test: Binding affinity to Hsp70 in human SKBR3 cells after 1 hr by […] in presence of N-(6-Amino-2-((4,6-dimethoxy-2-(4-methylpiperazin-1-yl)-pyrimidin-5-yl)thio)pyrimidin-4-yl)acrylamide; format: cell-based
Method in brief: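 Cells pretreated 2 h with increasing concentrations of soluble competitor, then lysed (20 mM Tris pH 7.4, 25 mM NaCl, 0.1% NP-40). Extract (500 μg protein) incubated overnight with beads carrying biotinylated ligand (50 μM, loaded 1 h at 4 °C). Beads washed in high-salt buffer (1 M NaCl), run on SDS–PAGE, and silver stained.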

[8] = (§3) Inhibition of Hsp70 in human SKBR3 cells assessed as inhibition of HOP complex formation after 24 hrs by Western blotting analysis; format: cell-based; conditions: SK-BR-3, 24 h
Method in brief: (§4)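 SKBr3 cells treated 24 h at the indicated concentrations, then lysed (20 mM Tris pH 7.4, 25 mM NaCl, 0.1% NP-40, protease inhibitors). 500 μg protein immunoprecipitated overnight at 4 °C with anti-Hsp70 BB70 (normal IgG as negative control) and protein G beads. Beads washed five times; co-precipitated HOP detected by Western blot.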

SK-BR-3 [9] = test: as §3; format: cell-based; method in brief: as §4

Chain of Heat shock protein HSP 90-beta (P08238 whole entry): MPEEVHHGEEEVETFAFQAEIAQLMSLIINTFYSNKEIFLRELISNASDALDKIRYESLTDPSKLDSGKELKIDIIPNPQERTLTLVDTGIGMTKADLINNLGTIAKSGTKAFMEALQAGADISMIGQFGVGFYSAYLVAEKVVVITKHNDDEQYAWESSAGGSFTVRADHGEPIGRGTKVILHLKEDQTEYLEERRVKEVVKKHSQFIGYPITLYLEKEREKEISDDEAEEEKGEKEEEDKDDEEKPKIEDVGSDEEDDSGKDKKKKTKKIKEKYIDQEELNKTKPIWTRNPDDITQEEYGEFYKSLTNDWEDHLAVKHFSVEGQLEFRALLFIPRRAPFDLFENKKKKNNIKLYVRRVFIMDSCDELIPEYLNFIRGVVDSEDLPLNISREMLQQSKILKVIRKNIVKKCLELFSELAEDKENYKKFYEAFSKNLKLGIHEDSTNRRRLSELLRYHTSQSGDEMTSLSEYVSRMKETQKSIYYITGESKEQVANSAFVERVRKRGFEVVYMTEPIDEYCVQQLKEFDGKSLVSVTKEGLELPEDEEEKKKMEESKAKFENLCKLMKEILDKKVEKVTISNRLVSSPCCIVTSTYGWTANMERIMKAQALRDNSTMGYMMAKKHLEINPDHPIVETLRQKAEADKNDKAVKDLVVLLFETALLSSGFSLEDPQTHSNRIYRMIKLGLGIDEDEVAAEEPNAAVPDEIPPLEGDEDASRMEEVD

Compound | pIC50 (SK-BR-3 [1]) | pIC50 [2] | pIC50 (Kasumi 1) | pIC50 [3] | pIC50 [4] | pIC50 (MOLM-13) | pIC50 [5] | pIC50 [6] | Activity (SK-BR-3 [7]) | pIC50 [8] | inhibition (SK-BR-3 [9])
C=C(C)C(=O)Nc1ccnc(Sc2c(C)nc(N3CCN(C)CC3)nc2C)n1 | 4.40 | 4.78 | 4.46 | < 3.30 | 4.52 | 4.35 | 4.30 | – | – | – | –
O=c1c(O)c(-c2cc(O)c(O)c(O)c2)oc2cc(O)cc(O)c12 [MYRICETIN] | < 4.00 | – | – | – | < 4.00 | – | < 4.00 | 4.84 | – | – | –
C=CC(=O)Nc1cc(N)nc(Sc2c(OC)nc(N3CCOCC3)nc2OC)n1 | – | – | – | – | – | 4.92 | – | – | – | – | –
C=CC(=O)Nc1cc(N)nc(Sc2c(OC)nc(N)nc2OC)n1 | 5.12 | 5.49 | 5.41 | < 3.30 | 5.30 | 5.35 | 5.46 | – | – | – | –
C=CC(=O)Nc1cc(N)nc(Sc2c(OCC)nc(N3CCOCC3)nc2OCC)n1 | – | – | 5.66 | – | – | 4.98 | – | – | – | – | –
C=CC(=O)Nc1cc(N)nc(Sc2c(OC)nc(N3CCN(C)CC3)nc2OCCOCCOCCOCCO)n1 | 4.00 | 4.30 | 4.12 | < 3.30 | 4.12 | 4.00 | 4.22 | – | – | – | –
C=CC(=O)Nc1cccc(Sc2c(OC)nc(N3CCOCC3)nc2OC)c1 | 5.00 | 4.78 | 4.33 | < 3.30 | 4.82 | 4.56 | 4.70 | – | – | – | –
C=CC(=O)Nc1cc(N)nc(Sc2c(OC)nc(N3CCN(CCOCCOCCOCCOC(=O)CCCC[C@@H]4SC[C@@H]5NC(=O)N[C@@H]54)CC3)nc2OC)n1 | – | – | – | – | – | – | – | – | Active | – | –
C=CC(=O)Nc1ccnc(Sc2c(OC)nc(OC)nc2OC)n1 | – | – | – | – | – | 5.12 | – | – | – | – | –
C=CC(=O)Nc1cc(N)nc(Sc2c(OC)nc(N3CCN(CCOCCOCCOCCO)CC3)nc2OC)n1 | 5.00 | 5.12 | 5.42 | < 3.30 | 5.60 | 4.84 | – | – | – | – | –
C/C=C/C(=O)Nc1ccnc(Sc2c(C)nc(N3CCN(C)CC3)nc2C)n1 | – | – | 4.70 | – | – | 4.49 | – | – | – | – | –
C=CC(=O)Nc1cc(N)nc(Sc2c(OCC)nc(N3CCCCC3)nc2OCC)n1 | 5.00 | 5.15 | 5.35 | < 3.30 | 5.70 | 5.40 | 5.51 | – | – | – | –
C=CC(=O)Nc1ccnc(Sc2c(C)nc(N3CCOCC3)nc2C)n1 | – | – | 4.84 | – | – | 4.81 | – | – | – | – | –
C=CC(=O)Nc1cc(N)nc(Sc2c(OC)nc(N3CCN(C)CC3)nc2OC)n1 | 5.70 | 6.10 | 6.05 | < 3.30 | 6.15 | 5.92 | 5.77 | – | – | – | –
C=CC(=O)Nc1ccnc(Sc2c(OC)nc(N3CCN(C)CC3)nc2OC)n1 | 5.12 | 5.92 | 5.90 | < 3.30 | 5.12 | 5.40 | 5.30 | – | – | – | –
C=CC(=O)Nc1ccnc(Sc2c(OC)nc(N3CCCCC3)nc2OC)n1 | – | – | 5.50 | – | – | 4.91 | – | – | – | – | –
C=CC(=O)Nc1cc(N)nc(Sc2c(OCC)nc(N3CCN(C)CC3)nc2OCC)n1 | 5.82 | 5.96 | 6.05 | < 3.30 | 6.00 | 5.40 | 5.60 | – | – | 5.76 | Dose-dependent effect
C=CC(=O)Nc1ccnc(Sc2c(OC)nc(N3CCCC3)nc2OC)n1 | 4.60 | 5.30 | 4.34 | < 3.30 | 4.70 | < 4.00 | 4.77 | – | – | – | –
C=CC(=O)Nc1cccc(Sc2c(OC)nc(N3CCN(C)CC3)nc2OC)c1 | – | – | 5.11 | – | – | – | – | – | – | – | –
C=C(C)C(=O)Nc1cccc(Sc2c(OC)nc(N3CCN(C)CC3)nc2OC)c1 | – | – | – | – | – | 4.22 | – | – | – | – | –
C#CCCCn1c(Cc2cc(OC)c(OC)c(OC)c2Cl)nc2c(N)nc(F)nc21 | – | 5.54 | – | – | 5.70 | – | 5.60 | – | – | – | –
C=CC(=O)Nc1ccnc(Sc2c(OC)nc(N3CCOCC3)nc2OC)n1 | – | – | 5.70 | – | – | 5.14 | – | – | – | – | –
C=CC(=O)Nc1ccnc(Sc2c(OC)nc(N3CC[N+](C)([O-])CC3)nc2OC)n1 | – | – | < 4.00 | – | – | < 4.00 | – | – | – | – | –
C=CC(=O)Nc1cc(N)nc(Sc2c(OC)nc(N3CCCCC3)nc2OC)n1 | 5.30 | 5.05 | 4.77 | < 3.60 | 5.60 | 4.79 | 5.12 | – | – | – | –
C=CC(=O)Nc1ccnc(Sc2c(C)nc(N3CCN(C)CC3)nc2C)n1 | 5.30 | 5.74 | – | < 3.30 | 5.40 | 5.22 | 5.30 | – | – | – | –
